The list is not random: actives were taken first. Their share in the collection is about 1.8%.
MBD2 DNA inh: inhibitors of human MBD2 binding to methylated oligonucleotide; inhibition, % at 4.4 µM; actives 0.31% (n = 370,000); TR-FRET; Q9UBB5; in the data active = inhibition above about 13%
core dimer inh: HCV core protein dimerization inhibition | TR-FRET GST/Flag-core106 dimerization, 1536-well | inhibition, % at 5 µM | actives 0.33% (n = 300,000) | AID 1899;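 active = inhibition above the mean of all tested compounds plus 3 SD, set per screening campaign, cut at about 45% in these data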
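Assay system: Tagged HCV core106 pair (GST and Flag) | Buffer or medium: KF-containing HEPES buffer, pH 7.45, DTT, CHAPS, BSA | Also added: Eu donor and XL665 acceptor anti-tag antibodies | Dosing: One concentration, 5 µM, in 0.5% DMSO | Timing: 4 h at 22.5 °C | Technique: TR-FRET 671 and 617 nm emission | Repeats: Singlicate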
TDP2 absorb: blocks human TDP2 phosphodiesterase activity. inhibition, % at 12.8 µM. actives 0.34% (n = 370,000). recombinant TDP2, T5PNP hydrolysis, p-nitrophenol absorbance 415 nm. AID 720702;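 active = inhibition above the mean of all tested compounds plus 3 SD, set per campaign, cut at about 25% in these data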;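 also: 0% = DMSO with enzyme and 100% = buffer with substrate but no TDP2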
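Assay system: Recombinant human TDP2 | Quantity: 120 nM TDP2 per well | Incubation: 2 h at 37 °C | Signal: Epi absorbance | Evaluation: Percent inhibition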
LEDGF integ inh: blocks HIV-1 LEDGF/p75-dependent DNA integration. inhibition, % at 3.7 µM. TR-FRET IN-LEDGF/p75 DNA integration, Eu/Cy5. AID 743269. actives 0.64% (n = 370,000);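 active = inhibition above the screen-wide mean plus 3 SD, cut at about 13% in these data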;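 also: signal is the Cy5 over europium emission ratio at 671 and 618 nm; 0% = plate median of compound wells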
UHRF1 MBD2 ctr: UHRF1 methyl-DNA binding inhibition; actives 0.75% (n = 370,000); Q96T88; inhibition, % at 4.4 µM; AID 687016; UHRF1 binding to methylated oligo, TR-FRET; in the data active = inhibition above about 21%;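 also: UHRF1 SRA domain binding a hemimethylated CpG hairpin DNA probe; 0% = median of test compound wells and 100% = reference inhibitor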
Target sequence (Q96T88 whole entry, looked up, the tested form may be a part): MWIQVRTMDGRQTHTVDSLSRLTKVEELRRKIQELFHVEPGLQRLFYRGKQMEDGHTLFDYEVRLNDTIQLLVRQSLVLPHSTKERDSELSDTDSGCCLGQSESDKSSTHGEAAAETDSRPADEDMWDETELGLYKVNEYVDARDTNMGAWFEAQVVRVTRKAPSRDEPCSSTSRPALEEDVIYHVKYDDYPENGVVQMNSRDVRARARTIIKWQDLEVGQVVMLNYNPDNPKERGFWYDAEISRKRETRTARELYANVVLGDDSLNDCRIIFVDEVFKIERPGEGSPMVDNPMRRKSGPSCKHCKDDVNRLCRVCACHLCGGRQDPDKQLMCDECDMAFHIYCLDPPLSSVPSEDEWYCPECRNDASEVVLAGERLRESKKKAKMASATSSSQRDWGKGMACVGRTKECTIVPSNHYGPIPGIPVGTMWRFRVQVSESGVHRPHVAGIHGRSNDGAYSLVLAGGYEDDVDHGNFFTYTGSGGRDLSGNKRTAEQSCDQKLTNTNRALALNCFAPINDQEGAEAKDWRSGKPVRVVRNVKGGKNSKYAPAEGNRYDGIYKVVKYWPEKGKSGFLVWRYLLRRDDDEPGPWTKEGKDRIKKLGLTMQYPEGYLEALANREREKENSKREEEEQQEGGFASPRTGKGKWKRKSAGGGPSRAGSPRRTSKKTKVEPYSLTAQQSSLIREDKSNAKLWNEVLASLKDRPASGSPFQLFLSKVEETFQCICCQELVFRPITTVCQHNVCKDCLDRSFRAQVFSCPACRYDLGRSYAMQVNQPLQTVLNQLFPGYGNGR
* = called active by the depositor; . = no result shown.

SMILES	MBD2 DNA inh	core dimer inh	TDP2 absorb	LEDGF integ inh	UHRF1 MBD2 ctr
Cc1cccn2cc(-c3ccc(S(=O)(=O)N4CCCCC4)cc3)nc12	9.8	6.2	-2.1	-1.4	24.6*
CCOC(=O)c1c(C)oc2c1c(C=NCc1ccccn1)c(O)c1ccccc12	-6.3	.	30.3*	16.5*	7.4
N#Cc1c(NC(=O)CSc2nnc(-c3ccco3)n2-c2ccccc2)sc2c1CCC2	-0.4	64.1*	-1.1	0.9	-1.8
O=C(COC(=O)c1cc([N+](=O)[O-])ccc1NCc1ccccc1)NC1CCCc2ccccc21 (configuration not stated)	0.4	58.5*	7.4	-1.4	-2.9
NC(=O)COC(=O)CC1CC2CCC1C2 (configuration not stated)	2.4	-2.5	0.4	11.6	21.4*
CC1CC1C(=O)Nc1nc(-c2cccs2)c(-c2cccs2)s1 (configuration not stated)	8.5	50.5*	-0.2	3.8	3.2
CCc1cc(Cn2nc(-c3ccccc3)cc2C(=O)O)on1	2.7	-12.3	-5.7	1.2	79.6*
COc1ccc(NC(=O)Cn2ncc(Cl)c(Cl)c2=O)cc1S(=O)(=O)N1CCOCC1	1.8	50.0*	10.2	6.8	3.5
Cc1cccc(NC(=S)NC(=O)/C=C/c2ccco2)c1	6.7	32.4	2.6	11.9	1.4
COc1cccc(CNC(=O)CCC2CCCN(C(=O)c3ccoc3)C2)c1 (configuration not stated)	11.4	-0.2	1.3	-5.4	24.8*
Cc1cccn2cc(-c3ccc(S(=O)(=O)N4CCOCC4)cc3)nc12	4.8	0.5	2.4	0.9	0.8
COc1ccc(C(=O)NNC(=O)CCC(=O)NNC(=O)c2ccc(OC)cc2)cc1	0.0	-3.5	6.0	1.2	11.6
CCOc1ccccc1-n1nnnc1SCC(=O)NC(=O)Cc1ccccc1	-5.5	.	-5.9	-4.1	-4.0
Brc1ccc2c(c1)-c1ccccc1C1=NCCN12	12.9	.	-7.4	-2.6	-10.8
O=S1(=O)c2ccc(Br)cc2OC[C@@H](c2ccccc2)N1Cc1cn(CCC2OCCCO2)nn1	6.5	.	12.5	-3.7	0.0
COc1ccc(NC(=O)CN(C)C(=O)c2cc3c(s2)CCC3)cc1	.	69.6*	.	.	.
O=C(O)c1c2c(nc3ccccc13)/C(=C/c1ccc(O)cc1)CC2	11.3	2.3	14.9	9.8	36.8*
Cn1cc(CCOCc2ccccn2)c2ccccc21	-2.4	.	-4.0	5.5	0.1
CCn1c(=O)n2n(c1=O)[C@]1(C=C(C)C2)CN(Cc2ccc(OC)cc2OC)C(NC(=O)c2ccccc2)=N1	2.9	.	-14.5	3.0	2.6
CCc1cc(Cn2nc(-c3ccccc3)cc2C(=O)NCc2ccc(C)cc2)on1	-3.8	15.5	-18.2	-3.1	-5.6
COc1ccc(C(=O)NNC(=O)CCCCC(=O)NNC(=O)c2ccc(OC)cc2)cc1	8.3	-2.7	9.6	3.9	22.2*
N#Cc1ccc(-c2nc3ccc(Br)cn3c2Cc2ccccc2)cc1	7.1	.	-5.2	-4.7	22.2*
CCOC(=O)c1sc2nc3c(SCCC#N)cc(C(=O)c4cc(F)ccc4O)cn3c(=O)c2c1C	0.6	50.2*	2.8	-0.2	-2.9
COc1ccccc1NC(=S)NC1CCC(CC2CCC(NC(=S)Nc3ccccc3OC)CC2)CC1 (configuration not stated)	-1.5	47.6*	-3.2	-3.2	1.5
O=S(=O)(c1ccc(Cl)nc1)N1CCc2ccccc21	2.0	0.0	5.8	1.2	41.8*
SMILES	MBD2 DNA inh	core dimer inh	TDP2 absorb	LEDGF integ inh	UHRF1 MBD2 ctr
Cc1ccc(-c2cc(C(=O)NN=Cc3cccc4ccccc34)[nH]n2)cc1C	-8.4	.	-5.9	3.5	1.8
COC(=O)c1cc(C(c2ccccc2O)C2CCCO2)n2cccc(C(C)(C)C)c12 (configuration not stated)	4.3	.	-1.6	2.5	-2.1
CCOC(=O)Cc1csc(NC(=O)CSc2nnc3ccccn23)n1	-9.1	-4.6	-5.9	-0.6	32.5*
C=CCOc1ccc(C(=O)N(Cc2ccc(N(C)C)cc2)C2CCS(=O)(=O)C2)cc1 (configuration not stated)	1.6	19.2	2.8	-2.9	63.0*
N#Cc1c(-c2ccncc2)c2c([nH]c1=O)-c1ccccc1OC2	2.5	-2.5	-4.5	-1.1	10.2
Cc1cc(NC(=O)CN2C(=O)NC(C)(c3ccccc3)C2=O)no1 (configuration not stated)	3.1	-2.1	16.8	1.1	96.9*
COC(=O)c1cc(-c2cccc(OC(F)(F)F)c2)c(=O)n2c1CCC2	3.4	.	1.6	11.8	1.1
S=c1nc(Cc2ccc(Cl)cc2)[nH]c2ccccc12	-1.1	53.8*	12.3	-1.4	-2.0
O=C(NCCO)Nc1ccc2nsnc2c1	-2.3	-0.1	-7.9	-1.9	-4.8
CC(=O)N1CCc2c1cccc2S(=O)(=O)NC(CC(C)C)C(=O)Nc1ccc(Cl)c(Cl)c1 (configuration not stated)	2.1	.	0.8	1.9	-1.4
COc1ccc(/C=N\NS(=O)(=O)c2ccc(Cl)cc2)cc1COc1ccccc1[N+](=O)[O-]	2.4	47.2*	-1.6	-1.9	10.2
O=[N+]([O-])c1cc(Cl)ccc1N1CCCC1	-1.0	-7.5	-3.4	-1.5	-0.4
O=C(Nc1nc(Cc2ccccc2)c(-c2ccccc2)n1Cc1ccccc1)c1ccccc1	-0.8	.	3.8	9.7	1.4
CC(=O)N1CC2(CC(c3ccccc3F)=NO2)CN1c1ccc(Cl)cc1 (configuration not stated)	8.2	.	0.6	-0.2	21.9*
Cc1ccc(-c2nc3ccccc3o2)cc1NC(=S)NC(=O)/C=C/c1ccco1	-0.2	55.7*	0.7	-1.1	-0.5
COC(=O)[C@]12C[C@H](CC(=O)NCc3ccc(C)o3)C(=O)N(Cc3ccccc3)C1=C[C@H](C(C)(C)C)O[C@@H]2C	-6.4	.	-16.5	5.2	1.5
Cc1[nH]n(-c2ccccc2)c(=O)c1C(c1ccccc1[N+](=O)[O-])C(C#N)C#N (configuration not stated)	-3.1	3.9	74.9*	6.8	-0.1
CC(C)Oc1ccc(S(=O)(=O)N2CCOCC2)cc1NC(=O)CC1CCCC1	0.0	.	3.8	-0.6	-1.4
COC(=O)C1=C(O)/C(=C\c2ccc(CNC(=O)C(=O)Nc3ccc(C)cc3)o2)N=C1C	2.1	23.1	3.9	2.4	0.3
CCCCc1c(Cc2cccc(F)c2)ncn1CCc1ccccc1OC	4.9	.	-3.4	10.3	21.2*
O=C1C=C(NCc2ccco2)CCC1	-1.6	8.6	-0.3	-0.6	-1.6
COc1ccccc1OCc1ccc(C(=O)N(C)c2ccccc2)o1	4.0	.	-0.4	1.6	24.6*
CCN(CCn1cccn1)C(=O)c1cc(COc2ccccc2SC)on1	2.2	.	-2.7	-1.6	35.0*

Compound activity (PubChem BioAssay)
